Measured values published in article PMC6930338 (Journal of autoimmunity, 2019).
Where a chain is given by its changes, count along the chain named. Where no end group is shown, it is not given here.

Assays:
HLA-DRB1*04:01-*04:13 = HLA-DRB1*04:01-*04:13 (Homo sapiens, UniProt P01903+P01911, A100K/A169T/F76Y/I96L/K127E/L162R/M171V/N62H/P40V/Q125Y/R42H/S133A/S149N/S66Y/V115G/V209L/W38E); test: In vitro competitive peptide binding to purified MHC class II
HLA-DRB4*01:01/ *01:03 = HLA-DRB4*01:01/ *01:03 (Homo sapiens, UniProt P01903+P13762, G164S); test: In vitro competitive peptide binding to purified MHC class II
In short: (§1)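 Candidate MPO peptides were picked by IEDB in silico prediction and then tested in vitro. Each peptide's inhibition of binding of a high-affinity radiolabeled peptide to purified HLA-DPB1*04:01 or HLA-DRB4*01:01 class II molecules was measured.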

HLA-DRB1*03:04/ *03:07 = HLA-DRB1*03:04/ *03:07 (Homo sapiens, UniProt P01903+P01911, A100K/A102G/A103R/A169T/F55Y/I96L/K41T/L162R/M171V/P40S/Q125H/Q178H/Q39Y/R42S/T106N/T262R/W38E/Y61H); test: In vitro competitive peptide binding to purified MHC class II
[1] = biological target: T1, HLA-DPA1*01:03/ HLA-DPB1*04:02 (Homo sapiens, UniProt P04440+P20036, A65V/A84D/A85E/L207M); test: as above
T1 sequence (P20036 29-260): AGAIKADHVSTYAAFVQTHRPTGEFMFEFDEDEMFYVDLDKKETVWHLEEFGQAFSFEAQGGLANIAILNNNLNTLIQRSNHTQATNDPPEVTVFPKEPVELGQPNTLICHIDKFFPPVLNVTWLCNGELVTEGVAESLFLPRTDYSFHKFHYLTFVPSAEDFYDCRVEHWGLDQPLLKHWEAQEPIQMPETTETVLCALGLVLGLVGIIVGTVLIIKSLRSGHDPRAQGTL
T1 sequence (P04440 30-258 A65V/A84D/A85E): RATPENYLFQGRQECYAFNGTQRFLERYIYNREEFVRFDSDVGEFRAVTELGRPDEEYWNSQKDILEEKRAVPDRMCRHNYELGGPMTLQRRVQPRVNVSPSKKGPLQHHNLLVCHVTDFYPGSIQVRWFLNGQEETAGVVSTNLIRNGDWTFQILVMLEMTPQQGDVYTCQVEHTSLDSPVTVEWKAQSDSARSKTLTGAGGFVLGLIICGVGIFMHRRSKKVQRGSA

[2] = biological target: HLA-DRB5*01:01/ *01:02/ *02:02 (Homo sapiens, UniProt P01903+Q30154); test: as above
[3] = biological target: T2, HLA-DPA1*01:03/ HLA-DPB1*04:01 (Homo sapiens, UniProt P04440+P20036); test: In vitro competitive peptide binding to purified MHC class II
T2 sequence (P20036 29-260): T1 sequence (P20036 29-260)
T2 sequence (P04440 30-258): T1 sequence (P04440 30-258 A65V/A84D/A85E) with V36A, D55A, E56A
In short: as §1

[4] = Peptide solubility noted during ELISA optimization; assay type: physicochemical; settings: qualitative; follow-up testing and optimization of ELISA

| IC50 (HLA-DRB1*04:01-*04:13) | IC50 (HLA-DRB4*01:01/ *01:03) | IC50 (HLA-DRB1*03:04/ *03:07) | IC50 [1] | IC50 [2] | IC50 [3] | Solubility compared with MPO447–459 [4] | Compound |
| --- | --- | --- | --- | --- | --- | --- | --- |
| 2 nM | 725 nM | 2970 nM | 1340 nM | 5 nM | 5620 nM |  | CC[C@H](C)[C@H](NC(=O)[C@H](CCCNC(=N)N)NC(=O)[C@@H]1CCCN1)C(=O)N[C@@H](C)C(=O)N[C@@H](CC(N)=O)C(=O)N[C@H](C(=O)N[C@@H](Cc1ccccc1)C(=O)N[C@H](C(=O)N[C@@H](CC(N)=O)C(=O)N[C@@H](C)C(=O)N[C@@H](Cc1ccccc1)C(=O)N[C@@H](CCCNC(=N)N)C(=O)N[C@@H](Cc1ccc(O)cc1)C(=O)NCC(=O)N[C@@H](Cc1c[nH]cn1)C(=O)O)[C@@H](C)O)C(C)C [MPO488–502] |
| 4140 nM | 381 nM | 70000 nM | 910 nM | 1180 nM | 1090 nM |  | DQERSLMFMQWGQLL [MPO245–259] |
| 933 nM | 9350 nM | 31100 nM | 19400 nM | 1440 nM | 53700 nM |  | GEKLYQEARKIVGAM [MPO413–427, reference compound] |
|  | 17 nM |  |  |  | 38 nM |  | IKAVRIYIGDVMRQT [MPO447–461scramble, reference compound] |
| 16 nM | 217 nM | 11000 nM | 826 nM | 81 nM | 409 nM |  | MPELTSMHTLLLREH [MPO409–423] |
| 8 nM | 68 nM | 32800 nM | 2480 nM | 29 nM | 12000 nM |  | PILRGLMATPAKLNR [MPO545–559] |
|  | 253 nM |  |  |  | 1050 nM |  | PRWDGERLYQEARKIVGAMV [MPO435–454] |
| 433 nM | 876 nM | 14500 nM | 6170 nM | 321 nM | 7120 nM |  | PVAATRTAVRAADYL [MPO105–119] |
| 46 nM | 240 nM | 13900 nM | 74 nM | 1210 nM | 98 nM | improved solubility | RKIVGAMVQIITYRD [MPO447–461] |
